# pIC50: −log10 of the molar value. “And” between values parts separate entries of the source, which are not always exact repeats. Identical values can stand only once.
# Columns and labels:
# Assay type in all cases: functional
# Homo sapiens = organism: Homo sapiens; assay: In vitro inhibitory activity against IL-1 generation by using human monocyte
# Summary of the method: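 Healthy-donor peripheral mononuclear cells, adhered 1.5 h in RPMI 1640 with 10% heat-inactivated autologous serum. Adherent monocytes then stimulated with LPS 1 μg/mL for 16–18 h in 1% autologous serum with 0.1% ethanol, ± drug. Extra- plus intracellular IL-1 read by LAF assay against a recombinant human IL-1β curve. IC50 by least squares; mean of ≥2 experiments.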
# Rattus norvegicus [1] = organism: Rattus norvegicus; assay: In vitro inhibitory activity against IL-1 generation by using rat exudated macrophages
# Summary of the method: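 Fisher rat peritoneal exudate cells collected 4 days after i.p. 2.5% glycogen. Cells adhered 1.5 h at 37 °C in 1% normal rat serum. Adherent macrophages stimulated with LPS 1 ng/mL for 4 h ± compound. Intracellular IL-1 read by LAF assay against a recombinant human IL-1α curve. IC50 by least squares; mean of duplicates.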
# Rattus norvegicus [2] = assay: In vivo percent inhibition of IL-1 generation in rat CMC-LPS air pouch model at 100 uM concentration (local administration)
# Summary of the method: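 Rat air pouch: 10 mL air s.c. into the dorsum, 2% CMC-Na in saline 24 h later, then LPS 5 ng 24 h after CMC. Compound given locally in 5% EtOH-RPMI with 30% autologous serum, 100 μM final in exudate, at 30 min before and just before LPS. Exudate IL-1 (extra- plus intracellular) read by LAF at 4 h. n=5; % inhibition ± SEM.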
# Rattus norvegicus [3] = assay: Compound was evaluated in vivo for the percent inhibition of IL-1 generation in rat CMC-LPS air pouch model at 200 mg/Kg concentration (oral administration)
# Summary of the method: (§1)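 Rat CMC-LPS air pouch: air s.c., 2% CMC-Na 24 h later, LPS 5 ng 24 h after that. Compound given orally in 0.5% methyl cellulose 2 h before LPS. Exudate collected at 4 h; IL-1 (extra- plus intracellular) read by LAF assay against a recombinant human IL-1α curve.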
# Rattus norvegicus [4] = assay: Compound was evaluated in vivo for the percent inhibition of IL-1 generation in rat CMC-LPS air pouch model at 50 mg/Kg concentration (oral administration); summary of the method: as §1
SMILES,pIC50 (Homo sapiens),pIC50 (Rattus norvegicus [1]),Inhibition (Rattus norvegicus [2]),inhibition in vivo at 200 mg/kg (Rattus norvegicus [3]) [%],inhibition in vivo at 50 mg/kg (Rattus norvegicus [4]) [%]
CCCCCOc1cc(/C=C/C(=O)O)c2cccc(CC)c2c1O,5.28,5.60,33%,–,–
CC/C(=C\c1cc(OC)c(O)c2c(CC)cccc12)C(=O)O,–,5.85,72%,41,–
CCCc1cccc2c(/C=C/C(=O)O)cc(OC)c(O)c12,5.64,> 6.00,91%,32,< 25
CCCc1cccc2c(/C=C(/CC)C(=O)O)cc(OC)c(O)c12,> 6.00,> 6.00,90% and 78%,–,47
CCc1c(OC)c(O)c2c(CC)cccc2c1/C=C/C(=O)O,< 5.00,–,<25%,–,–
CCCc1cccc2c(/C=C(/C)C(=O)O)cc(OC)c(O)c12,–,–,87% and 86%,–,33
CCc1cccc2c(/C=C(\Cc3cccs3)C(=O)O)cc(OC)c(O)c12,–,5.19,44%,–,–
CCc1cccc2c(O)c(OC)cc(/C=C/C(=O)O)c12,5.74,5.26,26%,–,–
CCCc1cccc2c(/C=C(/Cc3ccccc3)C(=O)O)cc(OC)c(O)c12,–,5.80,91%,51,–
CCCc1cccc2c(/C=C(\CC)C(=O)O)cc(OC)c(O)c12,5.43,> 6.00,91%,62,–
CC/C(=C/c1cc(OC)c(O)c2c(CC)cccc12)C(=O)O,–,5.68,90% and 71%,–,43
CCc1cccc2c(/C(C)=C\C(=O)O)cc(OC)c(O)c12,–,< 5.00,<25%,–,–
CCc1cccc2c(/C(C)=C/C(=O)O)cc(OC)c(O)c12,–,< 5.00,<25%,–,–
CCc1cccc2c(/C=C(\C)C(=O)O)cc(OC)c(O)c12,–,–,85%,36,–
COc1cc(/C=C(\C)C(=O)O)c2cccc(C(C)C)c2c1O,> 6.00,6.00,70%,< 25,–
CCc1c(OC)c(O)c2ccccc2c1/C=C/C(=O)O,< 5.00,< 5.00,<25%,–,–

SMILES,pIC50 (Homo sapiens),pIC50 (Rattus norvegicus [1]),Inhibition (Rattus norvegicus [2]),inhibition in vivo at 200 mg/kg (Rattus norvegicus [3]) [%],inhibition in vivo at 50 mg/kg (Rattus norvegicus [4]) [%]
CCc1ccc2c(O)c(OC)cc(/C=C/C(=O)O)c2c1,5.41,5.40,<25%,–,–
COc1cc(/C=C/C(=O)O)c2cccc(C(C)C)c2c1O,5.85,6.00,73%,< 25,–
CCCc1cccc2c(/C=C(\C)C(=O)O)cc(OC)c(O)c12,–,–,91%,67,< 25
COc1cc(/C=C/C(=O)O)c2ccccc2c1O,5.72,5.85,<25%,–,–
CCc1cccc2c(/C=C/C(=O)O)cc(OCCOC)c(O)c12,< 5.00,5.46,34%,–,–
COCCCc1cccc2c(/C=C/C(=O)O)cc(OC)c(O)c12,–,5.20,<25%,–,–
CCc1cccc2c(/C=C/C(=O)O)cc(OCc3ccccc3)c(O)c12,5.17,5.72,39%,–,–
CCc1ccc2c(/C=C/C(=O)O)cc(OC)c(O)c2c1,5.40,5.39,<25%,–,–
CCc1cccc2c(/C=C/C(=O)O)cc(OC)c(O)c12,5.62,5.82,88%,< 25,–
COc1cc(/C=C(/C)C(=O)O)c2cccc(C(C)C)c2c1O,5.68,5.85,87% and 79%,–,29
CCCC/C(=C\C(=O)O)c1cc(OC)c(O)c2c(CC)cccc12,5.24,< 5.00,52%,–,–
COc1cc(/C=C/C(=O)O)c2cccc(C)c2c1O,5.60,> 6.00,<25%,–,–
CCc1cccc2c(/C=C(/C(=O)O)c3ccccc3)cc(OC)c(O)c12,–,5.60,42%,< 25,–
CCc1cccc2c(/C=C(/Cc3ccccc3)C(=O)O)cc(OC)c(O)c12,–,5.68,–,–,< 25
CCOc1cc(/C=C/C(=O)O)c2cccc(CC)c2c1O,–,5.85,75%,–,–
CCc1cccc2c(/C=C(\Cc3ccccc3)C(=O)O)cc(OC)c(O)c12,–,5.64,79%,< 25,–

# Reference: ChEMBL document CHEMBL1126114, “A novel orally active inhibitor of IL-1 generation: synthesis and structure-activity relationships of 3-(4-hydroxy-1-naphthalenyl)-2-propenoic acid derivatives” (J Med Chem, 1992)
